pIC50: −log10 of the molar value.

Data set [1] deals with T1, Serine/threonine-protein kinase pim-3 (Homo sapiens, UniProt Q86V86). Briefly: Inhibition of human recombinant His6-tagged PIM3 expressed in Sf21 cells using RSRHSSYPAGT as substrate after 30 mins.
In data set [2] the target is T2, Serine/threonine-protein kinase pim-2 (Homo sapiens, UniProt Q9P1W9). Briefly: Inhibition of human recombinant PIM2 expressed in Escherichia coli assessed as residual activity using RSRHSSYPAGT as substrate at 10 uM after 30 mins. In short, it runs like this: (§1)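 Residual activity at 10 μM inhibitor, run in duplicate. Assay buffer was 50 mM Tris/HCl pH 7.5, 0.1 mM EGTA, 0.1% 2-mercaptoethanol. Reactions were stopped with orthophosphoric acid and spotted onto P81 filters.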
Target sequence in this assay (Q9P1W9 whole entry, looked up): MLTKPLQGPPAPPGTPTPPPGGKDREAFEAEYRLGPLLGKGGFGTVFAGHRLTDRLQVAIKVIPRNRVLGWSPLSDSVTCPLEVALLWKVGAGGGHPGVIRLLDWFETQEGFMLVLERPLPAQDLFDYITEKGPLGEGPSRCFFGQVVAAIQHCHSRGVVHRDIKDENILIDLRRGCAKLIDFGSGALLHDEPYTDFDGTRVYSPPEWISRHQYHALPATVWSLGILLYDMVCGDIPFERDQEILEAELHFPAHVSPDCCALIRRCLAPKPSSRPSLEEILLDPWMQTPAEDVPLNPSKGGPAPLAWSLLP

For data set [3], the target named is T1, Serine/threonine-protein kinase pim-3. As to the kind of experiment: Inhibition of human recombinant His6-tagged PIM3 expressed in Sf21 cells assessed as residual activity using RSRHSSYPAGT as substrate at 10 uM after 30 mins. In short, it runs like this:
as §1

The target of data set [4] is T3, Serine/threonine-protein kinase pim-1 (Homo sapiens, UniProt P11309). Briefly: Inhibition of human recombinant His6-tagged PIM1 expressed in Sf21 cells using RSRHSSYPAGT as substrate after 30 mins.
Target sequence in this assay (P11309 whole entry): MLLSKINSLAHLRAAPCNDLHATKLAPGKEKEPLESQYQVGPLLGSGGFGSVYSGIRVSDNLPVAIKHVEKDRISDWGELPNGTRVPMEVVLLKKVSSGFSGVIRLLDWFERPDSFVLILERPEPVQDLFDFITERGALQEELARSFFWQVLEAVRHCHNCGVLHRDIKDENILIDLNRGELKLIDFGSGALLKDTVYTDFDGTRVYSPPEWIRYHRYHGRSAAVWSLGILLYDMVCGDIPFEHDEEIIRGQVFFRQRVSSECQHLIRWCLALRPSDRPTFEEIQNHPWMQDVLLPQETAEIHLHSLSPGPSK
Data set [5] has as its target T3, Serine/threonine-protein kinase pim-1. As to the kind of experiment: Inhibition of human recombinant His6-tagged PIM1 expressed in Sf21 cells assessed as residual activity using RSRHSSYPAGT as substrate at 10 uM after 30 mins. The gist of the method:
as §1
Target sequence in this assay (P11309 whole entry, looked up): as the sequence (P11309 whole entry) above

For a further data set, the system named is PC-3. As to the kind of experiment: Cellular uptake in human PC3 cells at 10 uM after 24 hrs by fluorescence microscopy. The class given is ADME, cell-based. Conditions: pc-3, 24 h; call rule not given here. The gist of the method:
(§2)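 PC-3 cells in RPMI-1640 with 10% FBS, 2 mM L-glutamine and penicillin/streptomycin were grown overnight on coverslips, then exposed to 10 μM compound in DMSO (vehicle control 0,1% DMSO) for 24 h. Cells were PBS-washed, fixed 15 min in 4% paraformaldehyde and mounted. Fluorescence microscopy used a DAPI filter. Mean intensity was background-corrected and averaged from three regions in two parallel samples.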

The nature of data set [6]: Drug uptake in human PC3 cell cytoplasm at 10 uM after 24 hrs by fluorescence microscopy. Particulars: pc-3, 24 h. The class given is ADME, cell-based. In short, it runs like this:
as §2

The nature of data set [7]: Drug uptake in human PC3 cell nucleus at 10 uM after 24 hrs by fluorescence microscopy. The class given is ADME, cell-based. Particulars: pc-3, 24 h. The gist of the method:
as §2

The target of data set [8] is T2, Serine/threonine-protein kinase pim-2. Briefly: Inhibition of human recombinant PIM2 expressed in Escherichia coli using RSRHSSYPAGT as substrate after 30 mins.
Target sequence in this assay (Q9P1W9 whole entry): as the sequence (Q9P1W9 whole entry, looked up) above

For the compound `[N-]=[N+]=NCCCCn1c2ccccc2c2ccc3c(C=O)c[nH]c3c21`, the negative-log IC50 (pIC50) was 6.97 in data set [1] and 6.98 in data set [4]. Besides, the results for the Activity in [2], in [3] and in data set [5] were 22%, 14% and 9%, respectively.
With `O=Cc1c[nH]c2c1ccc1c3ccccc3[nH]c12`, in the data set with PC-3, the Drug uptake result is recorded as “Not Active”.
Take `CN(C)c1cccc2c(S(=O)(=O)NCc3cn(CCCCn4c5ccccc5c5ccc6c(C=O)c[nH]c6c54)nn3)cccc12`: the figures for the Activity in data set [2], in data set [3] and in data set [5] were 66%, 38% and 17%, respectively. Besides, the Drug uptake result in data set [6] is “Active”; in data set [7] it was “Not Active”.
As to `O=Cc1c[nH]c2c1ccc1c3ccccc3n(CCCCn3cc(CO)nn3)c12`, the pIC50 was 6.63 in data set [1] and 6.50 in data set [4]. Also, the Activity in data set [2] came out at 36%; in data set [3] it was 23%; in [5], 8%.
For `C[N+](C)(CCO)Cc1cn(CCCCn2c3ccccc3c3ccc4c(C=O)c[nH]c4c32)nn1`, in that order: 6.31, 6.49, 65%, 28% and 9%.
For the compound `O=Cc1cn2c3c1ccc1c4ccccc4n(c13)CCCC2`, the pIC50 in data set [1] is 7.89; in [4], 8.10; in [8], 6.46. Besides, the Activity was determined as 6% in [2], 1% in data set [3] and 7% in data set [5].

As usually defined, the pIC50 is the negative decadic logarithm of the IC50, by convention in mol/L.

The record behind these values is ChEMBL document CHEMBL1949527, “Use of copper(I) catalyzed azide alkyne cycloaddition (CuAAC) for the preparation of conjugated pyrrolo[2,3-a]carbazole Pim kinase inhibitors” (Eur J Med Chem, 2012).
